Assay outcomes as filed in PubChem.
RGS4 block = human RGS4 inhibition | P49798 | HEK293 M3R/RGS4 inducible, Fluo-4 calcium flux; stronger effect = higher value; triggered by carbachol at its EC20 | B-score at 10 µM | 0.45% of 310,000 active;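 active = B-score, a plate-corrected calcium signal, over three deviations above library mean, with baseline fluorescence within five deviations of library mean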;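 also: RGS4 expression induced by doxycycline in cells with stable M3 receptor; B-score is computed from the integrated fluorescence ratio over baseline after carbachol; higher B-score means a larger calcium signal and so more RGS4 inhibition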
Target sequence (P49798 whole entry, looked up): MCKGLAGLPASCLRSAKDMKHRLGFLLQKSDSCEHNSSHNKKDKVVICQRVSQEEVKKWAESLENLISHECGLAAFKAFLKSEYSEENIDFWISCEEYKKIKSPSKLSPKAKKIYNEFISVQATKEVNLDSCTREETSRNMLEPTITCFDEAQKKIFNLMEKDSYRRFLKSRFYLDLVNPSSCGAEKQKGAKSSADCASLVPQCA
MrgX1 allo act = allosterically activates human MrgX1 receptor signaling | Q96LB2 | MrgX1-HEK293, Fluo-4 calcium flux, FDSS; stronger effect = higher value | B-score at 10 µM | 0.63% of 310,000 active | AID 588675;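 active = plate-corrected calcium response at least 3 library SD above typical, normal starting fluorescence, not activating the receptor alone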;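 also: compound read alongside a low EC10 to EC30 dose of BAM8-22 agonist; peak minus trough fluorescence over baseline measured at the second addition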
MrgX1 ag = agonists of human MrgX1 receptor | Q96LB2 | MrgX1-HEK293 cells, Fluo-4 calcium fluorescence, agonist mode; stronger effect = higher value | B-score at 10 µM | 0.44% of 310,000 active | AID 588627;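 active = calcium response B-score plate-corrected fluorescence ratio at least 3 library SD, with starting fluorescence B-score inside 5 SD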
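Material – MrgX1-expressing HEK293 cells · Input – 15,000 cells seeded per well · Dosing – compound as first of three additions · Times – overnight seeding, then 1 h dark dye loading · Measured by – kinetic Fluo-4 NW fluorescence of intracellular calcium · Read-out – B-scored fluorescence response ratio · Benchmarks – positive and negative control wells on each plate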
RGS4 pot = RGS4 potentiation or activation; AID 463111; 0.92% of 310,000 active; HEK293 M3R/inducible RGS4, carbachol calcium flux Fluo4; stronger effect = lower value; B-score at 10 µM;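 active = B-score of the integrated calcium signal more than 4 SD below the library mean, with starting fluorescence not abnormally high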;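 also: negative B-score means reduced calcium response which marks RGS4 activation or potentiation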
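Test system: HEK293 cells with stable M3R and inducible RGS4; also added: carbachol at ECmax as muscarinic agonist stimulus; schedule: dye loading 30 min 37 °C, buffer rest 30 min RT; technique: kinetic calcium fluorescence imaging with Fluo4-AM dye, 2 µM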
MrgX1 antagonist = human MrgX1 receptor antagonism, primary screen | AID 588676 | MRGX1-HEK293 calcium flux, Fluo-4, BAM8-22 antagonism; stronger effect = lower value | B-score at 10 µM | 1.3% of 310,000 active | Q96LB2;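 active = calcium-response B-score plate-corrected more than 3 library SD below zero, starting fluorescence within 5 deviations, no agonist response on first addition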;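 also: peak minus trough fluorescence over baseline after final BAM8-22 challenge near maximal dose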
RGS4 activ val = RGS4 activation, validation assay; 89% of 1,100 active; AID 602282; shares compounds with RGS4 pot; inhibition, % at 10 µM; HEK293 M3R/RGS4 inducible, carbachol calcium flux Fluo4;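 active = inhibition above 3 SD of the buffer control wells, cut at about 41% in these data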;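 also: signal is the integrated peak-minus-minimum Fluo4 fluorescence over baseline ratio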
RGS4 act ctr = activity in cells without induced RGS4 expression; shares compounds with RGS4 pot; HEK293 M3R non-induced RGS4, Fluo4 calcium flux; after carbachol challenge at its EC90; inhibition, % at 10 µM; 82% of 1,100 active; AID 602283;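 active = inhibition exceeding 3 SD of buffer-only control wells, cut at about 26% in these data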;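 also: percent drop in integrated peak-minus-baseline over baseline Fluo4 ratio after carbachol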
Numbers stand for hits; i = inactive; nt = no result shown. An excerpt weighted towards active compounds, which were near 3.5% of everything screened.

SMILES	RGS4 block	MrgX1 allo act	MrgX1 ag	RGS4 pot	MrgX1 antagonist	RGS4 activ val	RGS4 act ctr
COc1ccc(S(=O)(=O)N2CCCC(C(=O)N3CCOCC3)C2)cc1C (configuration not stated)	i	i	i	i	i	nt	nt
O=C(Nc1ccc(N2CCN(c3ncccc3C(F)(F)F)CC2)nc1)c1cccs1	i	i	i	-7.8	i	92	96
CCC(=O)Nc1nonc1-c1nc2ccccc2n1N(C(=O)CC)C(=O)CC	i	i	i	-8.6	i	i	i
Cc1cccc(CC(C)NC(=O)c2oc3c(F)cccc3c2C)n1 (configuration not stated)	i	i	i	i	i	nt	nt
CCN(CC)C1CCN(C(=O)c2cc(COc3ccc(-n4cncn4)cc3)on2)C1 (configuration not stated)	i	i	i	i	i	nt	nt
COC(=O)c1cc(C(=O)NCc2ccc3c(c2)OCO3)cc([N+](=O)[O-])c1	i	i	i	i	i	nt	nt
O=C(Nc1ccc(Oc2ccccc2)nc1)C1CCCCN1Cc1ccc(O)cc1 (configuration not stated)	i	i	i	-8.2	i	74	28
CCc1ccc(S(=O)(=O)/N=C2\C=C(NS(=O)(=O)c3ccccc3)C(=O)c3ccccc32)cc1	i	nt	nt	i	nt	nt	nt
CCN1C(=O)[C@H]2[C@@H](c3ccc(Cl)cc3)N3C(=O)CN(CCOC)C(=O)[C@@]3(Cc3ccccc3)[C@H]2C1=O	i	i	i	i	i	nt	nt
CC(C)CCNC(=O)C(=O)Nc1ccc2c(c1)N(S(=O)(=O)c1cccs1)CCC2	i	i	i	i	i	nt	nt
O=C(c1ccco1)N(CCC(c1ccccc1)c1ccco1)Cc1ccccc1 (configuration not stated)	i	i	i	i	i	nt	nt
Cc1cc(O)c(C(C[N+](=O)[O-])c2ccc(Cl)cc2)c(=O)o1 (configuration not stated)	i	i	i	i	i	nt	nt
COc1ccc(OCc2cc(C(=O)N(C)C(C)c3ccon3)no2)c(Cl)c1 (configuration not stated)	i	i	i	i	i	nt	nt
Cc1ccc(C)c(-c2cc(C(=O)Nc3nccs3)c3ccccc3n2)c1	i	i	i	-7.7	i	68	i
CC1(C)CC(NC(=O)COc2ccc3ccc(=O)oc3c2)CC(C)(C)N1	i	i	i	i	i	nt	nt
CC(C(=O)NCC1(c2ccccc2)CCCC1)N1CCCC1 (configuration not stated)	i	i	i	-7.9	i	64	84
CC(C)c1nc(N2CCN(C(=O)c3ccco3)CC2)c(C#N)c2c1COC(C)(C)C2	i	i	i	-11	i	82	42
COc1ccc(OC)c(S(=O)(=O)N2CCC(C(=O)NCc3ccc4c(c3)OCO4)CC2)c1	i	i	i	i	i	nt	nt
Cc1cc(OCC(O)CN2CCCC2)cc(C)c1Cl (configuration not stated)	i	i	i	i	i	nt	nt
COc1ccc2c(C)cc(N3CCCCCC3)nc2c1	i	i	i	-11	i	92	75
COc1ccc(OCc2nnc(SCC(=O)NC3CC3)n2C)cc1	i	i	i	i	i	nt	nt
Cc1ccc2cc(C)c3nnc(SCC(=O)Nc4nc5c(s4)CCCC5)n3c2c1C	i	i	i	i	i	nt	nt
CCOc1ccc(S(=O)(=O)N(CC(=O)NC2CCCCC2C)Cc2ccco2)cc1 (configuration not stated)	i	i	i	-8.2	i	i	i
COc1ccc(-c2cc(C(=O)N3CCN(c4cccc(C)c4C)CC3)c3ccccc3n2)cc1OC	i	i	i	-8.5	i	52	i
COC(=O)c1c(NC(=O)COC(=O)c2ccc(Cl)cc2[N+](=O)[O-])sc2c1CCCCC2	i	i	i	i	i	nt	nt
C=CCNC(=O)c1ccncc1	i	i	i	i	i	nt	nt
O=C(CNCCC1=CCCCC1)Nc1ccc(N2CCCCCC2)cc1	i	i	i	-10	i	94	92
[2H]c1c([2H])c([2H])c(C(=O)c2sc(N3CCCCCC3)nc2-c2ccccc2)c([2H])c1[2H]	i	i	i	-8.3	i	92	61
Cc1ccc(OCC(=O)Nc2ccc(CN3CCCCC3)cc2)c(C)c1	i	i	i	-9.9	i	66	84
NC(=O)N=Nc1c2[nH]c3ccccc3nc-2c2ccccc12	i	i	i	-8.6	i	56	i
